The target of series [1] is T1, Amine oxidase [flavin-containing] A (Homo sapiens, UniProt P21397).
T1 sequence (P21397 whole entry): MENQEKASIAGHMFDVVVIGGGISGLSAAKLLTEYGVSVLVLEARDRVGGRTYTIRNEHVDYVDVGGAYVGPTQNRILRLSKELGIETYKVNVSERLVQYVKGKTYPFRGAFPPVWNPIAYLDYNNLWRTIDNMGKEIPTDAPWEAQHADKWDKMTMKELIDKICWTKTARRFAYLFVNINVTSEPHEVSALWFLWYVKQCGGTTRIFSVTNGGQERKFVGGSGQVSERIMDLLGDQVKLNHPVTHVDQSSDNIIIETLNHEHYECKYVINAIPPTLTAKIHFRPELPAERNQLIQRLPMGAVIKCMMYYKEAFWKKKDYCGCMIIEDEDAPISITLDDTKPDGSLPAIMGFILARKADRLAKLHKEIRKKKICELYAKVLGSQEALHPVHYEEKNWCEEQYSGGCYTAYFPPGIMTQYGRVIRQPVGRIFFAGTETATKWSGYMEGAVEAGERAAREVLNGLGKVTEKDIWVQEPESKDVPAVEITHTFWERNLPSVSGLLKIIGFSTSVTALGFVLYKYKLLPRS
In words: Inhibition of human recombinant MAO-A using p-tyramine as substrate assessed as production of H2O2 incubated for 15 mins prior to substrate addition at 60 uM […] by microplate fluorescence reader analysis. The conditions noted are these: 20 min.

For the next series, the species on record is Homo sapiens. In words: Selectivity index, ratio of IC50 for human recombinant MAO-B to IC50 for human recombinant MAO-A. A digest of the protocol:
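SI = IC50(MAO-B)/IC50(MAO-A), both from the same Amplex Red/p-tyramine H2O2 fluorimetric assay. Each isoform came from microsomes of baculovirus-infected insect cells: MAO-A at 1.1 µg, MAO-B at 7.5 µg, matched to equal velocity.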

Series [2] deals with T1, Amine oxidase [flavin-containing] A. In words: Inhibition of human recombinant MAO-A using p-tyramine as substrate assessed as production of H2O2 incubated for 15 mins prior to substrate addition measured after 20 mins by microplate fluorescence reader analysis.
The target of series [3] is T2, Amine oxidase [flavin-containing] B (Homo sapiens, UniProt P27338).
T2 sequence (P27338 whole entry): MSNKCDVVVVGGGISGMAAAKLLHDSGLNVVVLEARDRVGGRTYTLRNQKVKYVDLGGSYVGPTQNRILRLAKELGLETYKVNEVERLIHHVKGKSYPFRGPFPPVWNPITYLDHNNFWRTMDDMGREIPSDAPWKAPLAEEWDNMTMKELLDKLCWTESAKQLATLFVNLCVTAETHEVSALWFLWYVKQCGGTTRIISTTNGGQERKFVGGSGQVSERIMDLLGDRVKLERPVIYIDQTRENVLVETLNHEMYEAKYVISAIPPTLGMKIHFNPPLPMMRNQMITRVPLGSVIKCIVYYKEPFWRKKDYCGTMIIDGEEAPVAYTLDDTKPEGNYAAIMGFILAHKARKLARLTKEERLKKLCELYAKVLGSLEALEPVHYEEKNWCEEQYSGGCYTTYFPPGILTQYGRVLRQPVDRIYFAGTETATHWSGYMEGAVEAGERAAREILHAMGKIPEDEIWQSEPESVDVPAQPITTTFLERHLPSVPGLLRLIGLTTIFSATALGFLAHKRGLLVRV
In words: Inhibition of human recombinant MAO-B using p-tyramine as substrate assessed as production of H2O2 incubated for 15 mins prior to substrate addition measured after 20 mins by microplate fluorescence reader analysis.

The target of series [4] is T2, Amine oxidase [flavin-containing] B. In words: Inhibition of human recombinant MAO-B using p-tyramine as substrate assessed as production of H2O2 incubated for 15 mins prior to substrate addition at 60 uM measured after 20 mins by microplate fluorescence reader analysis.

In the case of `C#CCN(C)[C@H](C)Cc1ccccc1` [SELEGILINE], the “inhibition (INH)” value in series [1] is recorded as “Not Active”.
In general, IC50 refers to the concentration that inhibits the measured activity by half. With `Cc1ccc(C2=NN(C(=O)CN3CCCCC3)C(c3ccccc3O)C2)cc1` (centres undefined), the Ratio IC50 in the series filed under Homo sapiens came to 4. In addition, the figures for the IC50 in series [2] and in series [3] were 11.3 µM and 45.6 µM, respectively.
Regarding `COc1ccc(C2=NN(C(=O)CN3CCCCC3)C(c3cc(Cl)ccc3O)C2)cc1` (centres undefined), in series [4], the INH result was “Not Active”. Besides, in the series listed under Homo sapiens, the Ratio IC50 turned out to be 6.2. In addition, the IC50 in series [2] came to 9.65 µM.
For `Cc1ccc(C2=NN(C(=O)CBr)C(c3cc(Cl)ccc3O)C2)cc1` (centres undefined), the INH result in series [4] was “Not Active”. Also, the Ratio IC50 in the series listed under Homo sapiens was found to be 11.5. In addition, the IC50 in series [2] is 5.22 µM.
Regarding `O=C(CN1CCCCC1)N1N=C(c2ccc(F)cc2)CC1c1ccccc1O` (centres undefined), the Ratio IC50 in the series filed under Homo sapiens was determined as 5.9. The IC50 in series [2] turned out to be 8.02 µM; in series [3], 47.4 µM.
For `COc1ccc(C2=NN(C(=O)CN3CCCCC3)C(c3ccccc3O)C2)cc1` (centres undefined), in that order: 4.7, 12.7 µM and 59.4 µM.
Regarding `O=C(CN1CCCCC1)N1N=C(c2ccccc2)CC1c1ccccc1O` (centres undefined), in the series filed under Homo sapiens, the Ratio IC50 was 5.3. The 50% inhibitory concentration (IC50) stood at 9.51 µM in series [2] and 50.6 µM in series [3].
For `O=C(CN1CCCCC1)N1N=C(c2ccc(Cl)cc2)CC1c1cc(Cl)ccc1O` (centres undefined), in that order: 7.3, 6.01 µM and 44.1 µM.
For the compound `O=C(CN1CCCCC1)N1N=C(c2ccc(Cl)cc2)CC1c1ccccc1O` (centres undefined), in the series listed under Homo sapiens, the Ratio IC50 came out at 5.5. For the same compound, the IC50 in series [2] is 7.25 µM; in series [3] it was 40.1 µM.
For `O=C(CN1CCNCC1)N1N=C(c2ccc(F)cc2)CC1c1cc(Cl)ccc1O` (centres undefined), in that order: 24.5, 2.4 µM and 58.9 µM.
`Cc1ccc(C2=NN(C(=O)CN3CCOCC3)C(c3ccccc3O)C2)cc1` (centres undefined): the INH entry in series [4] is “Not Active”. For the same compound, in the series filed under Homo sapiens, the Ratio IC50 stood at 3. The IC50 in series [2] was determined as 20 µM.
Take `CC1=NN(C(=O)CN2CCC(O)CC2)C(c2cc(Br)cc(Br)c2O)C1` (centres undefined): the INH result in series [4] is on record as “Not Active”. Besides, the Ratio IC50 in the series listed under Homo sapiens was 4.8. Besides, the IC50 in series [2] is 12.4 µM.
With `COc1ccc(C2=NN(C(=O)CN3CCOCC3)C(c3cc(Cl)ccc3O)C2)cc1` (centres undefined), the Ratio IC50 in the series listed under Homo sapiens was 3.1. Besides, the IC50 in series [2] came out at 18.3 µM; in series [3], 56.5 µM.
For `O=C(CBr)N1N=C(c2ccc(F)cc2)CC1c1ccccc1O` (centres undefined), in that order: 8.8, 6 µM and 52.9 µM.
For `O=C(CN1CCOCC1)N1N=C(c2ccc(Cl)cc2)CC1c1ccccc1O` (centres undefined), in that order: 1.5, 21.2 µM and 31.5 µM.
On to `CC1=NN(C(=O)CN2CCNCC2)C(c2cc(Br)cc(Br)c2O)C1` (centres undefined), for which, in series [4], the INH entry is on record as “Not Active”. In the series filed under Homo sapiens, the Ratio IC50 amounted to 30. Also, in series [2], the IC50 was 2 µM.
On to `O=C(Cn1ccnc1)N1N=C(c2ccccc2)CC1c1ccccc1O` (centres undefined), for which the Ratio IC50 in the series listed under Homo sapiens is 1. Also, in series [1], the “inhibition (INH)” value is reported as “Not Active”. Besides, in series [3], the IC50 came out at 59.4 µM.
Take `CC1=NN(C(=O)CN2CCCCC2)C(c2cc(Br)cc(Br)c2O)C1` (centres undefined): the Ratio IC50 in the series filed under Homo sapiens amounted to 6.4. Moreover, the half-inhibitory concentration (IC50) in series [2] was 7.8 µM; in series [3] it was 49.9 µM.
In the case of `O=C(CN1CCOCC1)N1N=C(c2ccc(F)cc2)CC1c1ccccc1O` (centres undefined), the INH entry in series [4] was “Not Active”. The Ratio IC50 in the series filed under Homo sapiens was 3.6. In series [2], the IC50 amounted to 16.9 µM.
As for `O=C(CN1CCCCC1)N1N=C(c2ccc(F)cc2)CC1c1cc(Cl)ccc1O` (centres undefined), in series [4], the INH result is given as “Not Active”. In the series filed under Homo sapiens, the Ratio IC50 is 16.1. Also, the IC50 in series [2] is 3.72 µM.
Consider `CC1=NN(C(=O)Cn2ccnc2)C(c2cc(Cl)ccc2O)C1` (centres undefined), for which, in series [4], the INH entry was “Not Active”. In addition, the Ratio IC50 in the series listed under Homo sapiens amounted to 2. Further, the IC50 in series [2] is 30.3 µM.
Regarding `COc1ccc(C2=NN(C(=O)Cn3ccnc3)C(c3ccccc3O)C2)cc1` (centres undefined), in series [4], the INH entry is “Not Active”. Moreover, the “inhibition (INH)” value in series [1] is given as “Not Active”.
Consider `CC1=NN(C(=O)CN2CCC(=O)CC2)C(c2cc(Br)cc(Br)c2O)C1` (centres undefined), for which the Ratio IC50 in the series listed under Homo sapiens stood at 7. Further, the figures for the half-maximal inhibitory concentration (IC50) in series [2] and in series [3] were 8.38 µM and 58.9 µM, respectively.
On to `COc1ccc(C2=NN(C(=O)CN3CCOCC3)C(c3ccccc3O)C2)cc1` (centres undefined), for which the INH entry in series [4] was “Not Active”. Also, in the series filed under Homo sapiens, the Ratio IC50 came to 2.5. Besides, the IC50 in series [2] was found to be 24.5 µM.
For `Cc1ccc(C2=NN(C(=O)CN3CCOCC3)C(c3cc(Cl)ccc3O)C2)cc1` (centres undefined), in that order: “Not Active”, 2.2 and 27 µM.
As to `O=C(CN1CCOCC1)N1N=C(c2ccc(Cl)cc2)CC1c1cc(Cl)ccc1O` (centres undefined), the Ratio IC50 in the series filed under Homo sapiens stood at 1.8. Moreover, the values for the IC50 in series [2] and in series [3] were 31.2 µM and 55.1 µM, respectively.
Regarding `CC1=NN(C(=O)CN2CCC(CO)CC2)C(c2cc(Br)cc(Br)c2O)C1` (centres undefined), the Ratio IC50 in the series filed under Homo sapiens is 1.2. The IC50 is 25.7 µM in series [2] and 30.1 µM in series [3].
For `CC1=NN(C(=O)CN2CCN(CCO)CC2)C(c2cc(Br)cc(Br)c2O)C1` (centres undefined), in that order: 3.4, 12.3 µM and 42.3 µM.
With `O=C(Cn1ccnc1)N1N=C(c2ccc(F)cc2)CC1c1ccccc1O` (centres undefined), the INH entry in series [4] was “Not Active”. Besides, the Ratio IC50 in the series listed under Homo sapiens was 2.3. In addition, the 50% inhibitory concentration (IC50) in series [2] is 26.3 µM.
Turning to `Cc1ccc(C2=NN(C(=O)CN3CCCCC3)C(c3cc(Cl)ccc3O)C2)cc1` (centres undefined), in the series listed under Homo sapiens, the Ratio IC50 turned out to be 3.9. The IC50 amounted to 14.4 µM in series [2] and 56.2 µM in series [3].
With `O=C(Cn1ccnc1)N1N=C(c2ccc(F)cc2)CC1c1cc(Cl)ccc1O` (centres undefined), in series [4], the INH entry is listed as “Not Active”. For the same compound, in series [1], the “inhibition (INH)” value is “Not Active”.
Take `CC1=NN(C(=O)CN2CCOCC2)C(c2cc(Cl)ccc2O)C1` (centres undefined): the Ratio IC50 in the series filed under Homo sapiens amounted to 3.2. The IC50 amounted to 13.1 µM in series [2] and 41.8 µM in series [3].
On to `Cc1ccc(C2=NN(C(=O)Cn3ccnc3)C(c3ccccc3O)C2)cc1` (centres undefined), for which, in the series filed under Homo sapiens, the Ratio IC50 turned out to be 0.69. In addition, in series [1], the “inhibition (INH)” value is on record as “Not Active”. Moreover, the IC50 in series [3] was determined as 41.3 µM.
With `COc1ccc(C2=NN(C(=O)Cn3ccnc3)C(c3cc(Cl)ccc3O)C2)cc1` (centres undefined), the INH entry in series [4] is given as “Not Active”. Besides, the “inhibition (INH)” value in series [1] is “Not Active”.
For `CC1=NN(C(=O)CN2CCCCC2)C(c2cc(Cl)ccc2O)C1` (centres undefined), the Ratio IC50 in the series filed under Homo sapiens amounted to 5.3. Further, the IC50 was 10.5 µM in series [2] and 55.9 µM in series [3].
As for `Cc1ccc(C2=NN(C(=O)Cn3ccnc3)C(c3cc(Cl)ccc3O)C2)cc1` (centres undefined), the Ratio IC50 in the series listed under Homo sapiens stood at 0.27. In addition, the “inhibition (INH)” value in series [1] was “Not Active”. In series [3], the IC50 was determined as 16.1 µM.
For the compound `O=C(CN1CCOCC1)N1N=C(c2ccccc2)CC1c1ccccc1O` (centres undefined), the INH result in series [4] is recorded as “Not Active”. Besides, in the series filed under Homo sapiens, the Ratio IC50 stood at 2.6. In series [2], the IC50 came out at 23.2 µM.
With `O=C(CN1CCOCC1)N1N=C(c2ccc(F)cc2)CC1c1cc(Cl)ccc1O` (centres undefined), the Ratio IC50 in the series listed under Homo sapiens stood at 1.2. Moreover, the IC50 in series [2] was 24.3 µM; in series [3], 30.2 µM.

These data come from ChEMBL document CHEMBL3393005, “Design and synthesis of novel 2-pyrazoline-1-ethanone derivatives as selective MAO inhibitors” (Bioorg Med Chem, 2015).
